According to ChEMBL document CHEMBL4359857, “Design, synthesis and biological evaluation of chalcones as reversers of P-glycoprotein-mediated multidrug resistance” (Eur J Med Chem, 2019):
Calls of active or inactive are those of the source. The calls are words filed in the database; no cut-off is given here.

Columns and labels:
[1] = Cytotoxicity against human MCF7/Dox cells assessed as cell survival at 12.5 uM after 48 hrs by MTT assay relative to control; assay type: cell-based; conditions: read-out: Survival
[2] = test system: MCF7-DOX; assay: Cytotoxicity against human MCF7/Dox cells assessed as reduction in cell viability after 48 hrs by MTT assay; assay type: cell-based
[3] = test system: MCF7-DOX; assay: Antitumour activity against human MCF7/Dox cells xenografted in Balb/c mouse assessed as tumour growth inhibition at 2 mg/kg measured after 30 days; assay type: functional, organism-based
[4] = Reversal of P-gp-mediated multidrug resistance in human MCF7/Dox cells assessed as potentiation of doxorubicin-induced cytotoxicity by measuring doxorubicin IC50 at 12.5 uM after 48 hrs by MTT assay (reference value: 51.19 +/- 0.95 microM)
[5] = Cytotoxicity against human MCF7 cells assessed as growth inhibition after 48 hrs by MTT assay; assay type: cell-based
[6] = test system: MCF7-DOX; assay: Antitumour activity against human MCF7/Dox cells xenografted in Balb/c mouse assessed as reduction in tumour weight at 5 to 15 mg/kg and measured after 30 days; assay type: functional, organism-based
[7] = test system: MCF7-DOX; assay: Down regulation of p-gp protein expression in human MCF7/Dox cells at 12.5 uM in presence of doxorubicin by Western blotting analysis; assay type: functional, cell-based; conditions: TDE = time-dependent effect
Method in brief: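 MCF-7/DOX cells exposed to compound (12.5 µM), DOX (8 µM), or the combination for 24 h and 48 h. P-gp protein measured by western blot. MCF-7 parental cells used as reference.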

[8] = target: ATP-dependent translocase ABCB1 (Homo sapiens, UniProt P08183); assay: Reversal of P-gp mediated drug efflux in human MCF7/Dox cells assessed as increase in intracellular doxorubicin accumulation at 12.5 uM after 24 hrs by DAPI based fluorescence microscopic analysis; assay type: cell-based
Method in brief: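 MCF-7/DOX cells exposed to DOX 8 µM with or without compound at 12.5 µM. Nuclei stained with DAPI. Intracellular DOX red fluorescence imaged by fluorescence microscopy.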

[9] = Cytotoxicity against MDCK2 cells expressing BCRP assessed as growth inhibition after 48 hrs by MTT assay; assay type: ADME, cell-based, Canis lupus familiaris; conditions: dog, MDCK2 (MDCK-II) cells expressing BCRP
[10] = test system: MCF7-DOX; assay: Antitumour activity against human MCF7/Dox cells xenografted in Balb/c mouse assessed as tumour growth inhibition at 5 to 15 mg/kg in presence of doxorubicin and measured after 30 days; assay type: functional, organism-based
[11] = Cytotoxicity against human MCF7/Dox cells assessed as growth inhibition after 48 hrs by MTT assay; assay type: cell-based
[12] = target: T1, Broad substrate specificity ATP-binding cassette transporter ABCG2 (Homo sapiens, UniProt Q9UNQ0); assay: Reversal of ABCG2 (unknown origin)-mediated multidrug resistance expressed in MDCK2 cells assessed as potentiation of mitoxantrone-induced cytotoxicity at 25 uM after 48 hrs by MTT assay; assay type: cell-based
T1 sequence (Q9UNQ0 whole entry): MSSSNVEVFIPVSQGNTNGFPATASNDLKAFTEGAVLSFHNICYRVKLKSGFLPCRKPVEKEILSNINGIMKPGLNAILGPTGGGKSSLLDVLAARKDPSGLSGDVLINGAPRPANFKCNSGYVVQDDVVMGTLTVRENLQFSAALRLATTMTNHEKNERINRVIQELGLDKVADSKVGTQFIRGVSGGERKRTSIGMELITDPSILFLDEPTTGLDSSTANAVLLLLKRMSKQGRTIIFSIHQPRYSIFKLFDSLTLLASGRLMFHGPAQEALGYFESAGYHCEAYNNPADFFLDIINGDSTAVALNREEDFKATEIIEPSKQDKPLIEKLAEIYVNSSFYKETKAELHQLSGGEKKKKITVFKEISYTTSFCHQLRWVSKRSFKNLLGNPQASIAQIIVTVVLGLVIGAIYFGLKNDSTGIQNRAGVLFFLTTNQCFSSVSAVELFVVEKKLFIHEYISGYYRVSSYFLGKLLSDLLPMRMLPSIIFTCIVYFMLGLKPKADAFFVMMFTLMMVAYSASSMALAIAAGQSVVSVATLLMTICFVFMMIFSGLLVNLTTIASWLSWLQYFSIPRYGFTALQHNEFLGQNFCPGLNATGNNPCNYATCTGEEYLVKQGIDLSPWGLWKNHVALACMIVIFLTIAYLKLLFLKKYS
Method in brief: (§1)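 Transporter selectivity screen by MTT in H69AR (MRP1-overexpressing) with doxorubicin, and in MDCK II BCRP with mitoxantrone. Compound tested at 12.5 and 25 µM alongside the cytostatic. Reversal read as decreased viability versus cytostatic alone.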

[13] = test system: MCF7; assay: Antimigratory activity against human MCF7 cells after 36 hrs by crystal violet staining based transwell migration assay; assay type: functional, cell-based
Method in brief: (§2)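 Transwell migration assay with MCF-7 or MCF-7/DOX cells treated 36 h. Migrated cells quantified against untreated control cells. Means ± SD, n = 3.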

[14] = Cytotoxicity against human H69AR cells assessed as growth inhibition after 48 hrs by MTT assay; assay type: cell-based
[15] = test system: MCF7-DOX; assay: Antimigratory activity against human MCF7/Dox cells after 24 hrs by wound healing assay; assay type: functional, cell-based
Method in brief: (§3)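 Wound-healing assay on confluent monolayers of MCF-7 or MCF-7/DOX cells. Cells treated 24 h, then wound width imaged and migration quantified against untreated control cells. Means ± SD, n = 3.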

[16] = target: Multidrug resistance-associated protein 1 (Homo sapiens, UniProt P33527); assay: Reversal of MRP-1 (unknown origin)-mediated multidrug resistance expressed in human H69AR cells assessed as potentiation of doxorubicin-induced cytotoxicity at 25 uM after 48 hrs by MTT assay; assay type: cell-based; method in brief: as §1
[17] = Cytotoxicity against human H69 cells assessed as growth inhibition after 48 hrs by MTT assay; assay type: cell-based; conditions: H69 cells (NCI-H69)
[18] = Toxicity in Balb/c mouse xenografted with human MCF7/Dox cells assessed as effect on body weight at 5 to 15 mg/kg in presence of doxorubicin and measured after 30 days; assay type: organism-based; conditions: in vivo, 720 h
[19] = test system: MCF7-DOX; assay: Antitumour activity against human MCF7/Dox cells xenografted in Balb/c mouse assessed as reduction in tumour volume at 5 to 15 mg/kg and measured after 30 days; assay type: functional, organism-based
[20] = test system: MCF7-DOX; assay: Antimigratory activity against human MCF7/Dox cells after 36 hrs by crystal violet staining based transwell migration assay; assay type: functional, cell-based; method in brief: as §2
[21] = test system: MCF7-DOX; assay: Down regulation of p-gp mRNA expression in human MCF7/Dox cells at 12.5 uM in presence of doxorubicin after 48 hrs by RT-PCR analysis; assay type: functional, cell-based
Method in brief: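 MCF-7/DOX cells exposed for 48 h to compound (12.5 µM), DOX (8 µM), or both. P-gp mRNA measured by RT-PCR versus control and DOX-alone groups.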

[22] = Cytotoxicity against MDCK2 cells assessed as growth inhibition after 48 hrs by MTT assay; assay type: cell-based, Canis lupus familiaris; conditions: dog, MDCK2 (MDCK-II) cells
[23] = test system: MCF7; assay: Antimigratory activity against human MCF7 cells after 24 hrs by wound healing assay; assay type: functional, cell-based; method in brief: as §3
[24] = Toxicity in Balb/c mouse xenografted with human MCF7/Dox cells assessed as body weight at 5 to 15 mg/kg administered for 30 days and measured for every 2 days; assay type: organism-based; conditions: in vivo

Sequence of ATP-dependent translocase ABCB1 (P08183 whole entry): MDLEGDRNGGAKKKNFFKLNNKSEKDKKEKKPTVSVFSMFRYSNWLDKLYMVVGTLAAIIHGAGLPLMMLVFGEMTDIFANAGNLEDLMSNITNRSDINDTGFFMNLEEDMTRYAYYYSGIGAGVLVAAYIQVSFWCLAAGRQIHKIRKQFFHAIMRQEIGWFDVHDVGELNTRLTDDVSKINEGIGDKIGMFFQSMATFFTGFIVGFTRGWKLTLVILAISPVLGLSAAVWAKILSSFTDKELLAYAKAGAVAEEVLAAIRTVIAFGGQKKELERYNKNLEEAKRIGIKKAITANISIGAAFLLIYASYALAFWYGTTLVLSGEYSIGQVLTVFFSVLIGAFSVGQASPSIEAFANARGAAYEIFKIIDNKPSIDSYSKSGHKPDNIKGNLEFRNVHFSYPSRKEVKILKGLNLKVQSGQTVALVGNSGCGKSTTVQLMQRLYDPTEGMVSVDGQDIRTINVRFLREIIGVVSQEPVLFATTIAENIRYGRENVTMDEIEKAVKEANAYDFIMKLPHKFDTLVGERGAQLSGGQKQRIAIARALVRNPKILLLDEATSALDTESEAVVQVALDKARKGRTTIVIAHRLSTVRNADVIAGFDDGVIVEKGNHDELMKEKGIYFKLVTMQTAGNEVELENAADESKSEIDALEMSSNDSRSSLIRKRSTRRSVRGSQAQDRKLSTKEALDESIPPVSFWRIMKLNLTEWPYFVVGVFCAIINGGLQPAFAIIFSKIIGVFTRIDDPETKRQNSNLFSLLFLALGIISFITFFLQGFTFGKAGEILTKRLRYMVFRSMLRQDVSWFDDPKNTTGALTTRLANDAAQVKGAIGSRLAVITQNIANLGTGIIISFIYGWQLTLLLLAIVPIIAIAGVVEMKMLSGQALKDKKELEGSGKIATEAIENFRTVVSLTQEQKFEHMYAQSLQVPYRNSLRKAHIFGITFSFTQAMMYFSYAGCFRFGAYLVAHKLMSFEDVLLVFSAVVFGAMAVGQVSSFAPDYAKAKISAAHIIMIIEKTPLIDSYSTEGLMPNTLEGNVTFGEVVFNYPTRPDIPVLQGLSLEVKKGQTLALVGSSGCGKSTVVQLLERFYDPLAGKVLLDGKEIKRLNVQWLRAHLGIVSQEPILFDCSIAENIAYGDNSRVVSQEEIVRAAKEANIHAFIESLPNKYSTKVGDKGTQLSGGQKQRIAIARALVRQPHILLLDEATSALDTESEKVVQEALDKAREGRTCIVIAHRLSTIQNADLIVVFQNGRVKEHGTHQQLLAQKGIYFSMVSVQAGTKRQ
Sequence of Multidrug resistance-associated protein 1 (P33527 whole entry): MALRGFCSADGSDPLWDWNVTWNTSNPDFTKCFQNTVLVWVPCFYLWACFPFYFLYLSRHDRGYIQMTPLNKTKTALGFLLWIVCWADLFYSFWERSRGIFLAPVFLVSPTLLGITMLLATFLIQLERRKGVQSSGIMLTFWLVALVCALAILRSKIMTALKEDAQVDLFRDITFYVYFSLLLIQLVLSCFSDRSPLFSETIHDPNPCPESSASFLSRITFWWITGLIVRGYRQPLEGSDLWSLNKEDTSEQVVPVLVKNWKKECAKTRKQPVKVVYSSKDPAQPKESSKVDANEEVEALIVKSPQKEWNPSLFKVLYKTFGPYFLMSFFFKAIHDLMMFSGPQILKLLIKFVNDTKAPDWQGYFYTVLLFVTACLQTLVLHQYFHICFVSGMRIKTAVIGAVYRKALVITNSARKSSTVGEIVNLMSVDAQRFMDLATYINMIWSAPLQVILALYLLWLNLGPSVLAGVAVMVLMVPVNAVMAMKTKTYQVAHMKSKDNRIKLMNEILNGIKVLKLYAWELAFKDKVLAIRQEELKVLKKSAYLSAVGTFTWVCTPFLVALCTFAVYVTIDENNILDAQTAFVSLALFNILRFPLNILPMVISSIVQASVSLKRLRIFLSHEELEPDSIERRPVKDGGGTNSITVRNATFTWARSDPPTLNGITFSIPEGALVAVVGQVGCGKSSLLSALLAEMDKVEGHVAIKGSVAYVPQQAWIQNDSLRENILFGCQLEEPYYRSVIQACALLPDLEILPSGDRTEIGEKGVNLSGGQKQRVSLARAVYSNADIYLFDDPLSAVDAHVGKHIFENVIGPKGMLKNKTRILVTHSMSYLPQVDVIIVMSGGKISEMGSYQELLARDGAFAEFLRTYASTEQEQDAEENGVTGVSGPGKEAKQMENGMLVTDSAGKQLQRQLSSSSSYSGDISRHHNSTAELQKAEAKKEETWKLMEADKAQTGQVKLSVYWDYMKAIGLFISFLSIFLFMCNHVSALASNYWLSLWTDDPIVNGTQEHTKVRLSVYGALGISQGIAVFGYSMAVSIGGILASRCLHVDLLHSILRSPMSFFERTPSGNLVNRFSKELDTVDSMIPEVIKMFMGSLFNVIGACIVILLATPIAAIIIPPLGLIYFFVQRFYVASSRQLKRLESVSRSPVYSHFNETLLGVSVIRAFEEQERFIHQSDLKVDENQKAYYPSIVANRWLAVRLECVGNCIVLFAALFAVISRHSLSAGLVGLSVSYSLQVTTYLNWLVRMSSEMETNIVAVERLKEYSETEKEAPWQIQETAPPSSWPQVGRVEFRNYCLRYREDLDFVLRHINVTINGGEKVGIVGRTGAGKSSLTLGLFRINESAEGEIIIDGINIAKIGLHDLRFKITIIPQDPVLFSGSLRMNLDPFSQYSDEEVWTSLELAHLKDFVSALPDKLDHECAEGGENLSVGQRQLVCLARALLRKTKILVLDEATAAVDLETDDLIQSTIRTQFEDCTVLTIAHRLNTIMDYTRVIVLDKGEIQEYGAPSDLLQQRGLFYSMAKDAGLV

Row | SMILES | viability at 48 h, 12.5 µM [1] | IC50 [2] | also measured
1 | COc1c(C)c(O)c(C)c(O)c1C(=O)/C=C/c1ccccc1 | 86% | 46.8 µM | –
2 | COc1cccc2c1C(=O)c1c(O)c3c(c(O)c1C2=O)C[C@@](O)(C(=O)CO)C[C@@H]3O[C@H]1C[C@H](N)[C@H](O)[C@H](C)O1 | – | – | inhibition [3]: inactive
3 | COc1cc(OC)c(C(=O)/C=C/c2ccc(N3CCN(C(=O)OC(C)(C)C)CC3)cc2)c(O)c1CC=C(C)C | > 99% | > 100 µM | –
4 | COc1cc(OC)c(C(=O)/C=C/c2cccc(C(F)(F)F)c2)c(O)c1CC=C(C)C | 91.6% | 66.6 µM | –
5 | COc1cc(OC)c(C(=O)/C=C/c2ccc(OC)c(OC)c2OC)c(O)c1CC=C(C)C | 91.9% | 62.6 µM | –
6 | COc1cc(OC)c(C(=O)/C=C/c2cccc(Cl)c2)c(O)c1CC=C(C)C | > 99% | 59.5 µM | –
7 | CCCCCc1c(OC)cc(OC)c(C(=O)/C=C/c2cccc(N3CCNCC3)c2)c1O | 93.6% | > 100 µM | –
8 | COc1cc(O)c(C(=O)/C=C/c2cccc(N3CCN(C)CC3)c2)c(OC)c1 | > 99% | 62.2 µM | –
9 | COc1cccc(/C=C/C(=O)c2c(OC)cc(OC)c(CC=C(C)C)c2O)c1 | > 99% | 49.2 µM | –
10 | COc1cc(OC)c(C(=O)/C=C/c2cccc(N3CCNCC3)c2)c(O)c1C | 95.8% | 98.7 µM | IC50 [4]: 4 µM
11 | COc1ccc(/C=C/C(=O)c2c(OC)cc(OC)c(CC=C(C)C)c2O)cc1 | > 99% | 46.9 µM | –
12 | CCCCc1c(OC)cc(OC)c(C(=O)/C=C/c2cccc(N3CCNCC3)c2)c1O | 91.6% | > 100 µM | –
13 | COc1cc(O)c(C(=O)/C=C/c2ccc(N3CCN(C(=O)OC(C)(C)C)CC3)cc2)c(OC)c1 | 90.6% | 47.3 µM | –
14 | COc1cc(OC)c(C(=O)/C=C/c2ccc(N(C)C)cc2)c(O)c1CC=C(C)C | > 99% | > 100 µM | –
15 | COc1cc(OC)c(C(=O)/C=C/c2ccc(N3CCNCC3)cc2)c(O)c1CC=C(C)C | 98.3% | 57.8 µM | IC50 [4]: 14.84 µM
16 | CCCc1c(OC)cc(OC)c(C(=O)/C=C/c2cccc(N3CCNCC3)c2)c1O | > 99% | > 100 µM | –
17 | COc1cc(OC)c(C(=O)/C=C/c2cccc(N3CCN(C(=O)OC(C)(C)C)CC3)c2)c(O)c1CC=C(C)C | 93% | 42.6 µM | –

Row | SMILES | viability at 48 h, 12.5 µM [1] | IC50 [2] | also measured
18 | COc1ccc(C(=O)/C=C/c2cccc(N3CCNCC3)c2)c(OC)c1 | 96.4% | 95 µM | –
19 | COc1cc(O)c(C(=O)/C=C/c2cccc(N3CCNCC3)c2)c(OC)c1 | > 99% | 99.2 µM | –
20 | COc1cc(OC)c(C(=O)/C=C/c2cccc(N3CCN(C)CC3)c2)c(O)c1CC=C(C)C | > 99% | > 100 µM | IC50 [4]: 23.59 µM
21 | COc1cc(OC)c(C(=O)/C=C/c2ccc(Cl)cc2)c(O)c1CC=C(C)C | 90.1% | 43.4 µM | –
22 | COc1cc(OC)c(C(=O)/C=C/c2cccc([N+](=O)[O-])c2)c(O)c1CC=C(C)C | > 99% | 57 µM | IC50 [4]: 8.83 µM
23 | COc1cc(OC)c(C(=O)/C=C/c2ccccc2)c(O)c1CC=C(C)C | 90.6% | 65.4 µM | IC50 [4]: 20.64 µM
24 | COc1cc(O)c(C(=O)/C=C/c2cccc(N3CCN(C(=O)c4ccc(OC)c(OC)c4)CC3)c2)c(OC)c1 | > 99% | > 100 µM | –
25 | COc1cc(OC)c(C(=O)/C=C/c2cccc(F)c2)c(O)c1CC=C(C)C | 92.7% | 45.4 µM | –
26 | COc1cc(OC)c(C(=O)/C=C/c2cccc(N3CCOCC3)c2)c(O)c1CC=C(C)C | > 99% | > 100 µM | –
27 | COc1cc(O)c(C(=O)/C=C/c2cccc(N3CCOCC3)c2)c(OC)c1 | > 99% | > 100 µM | –
28 | CCc1c(OC)cc(OC)c(C(=O)/C=C/c2cccc(N3CCNCC3)c2)c1O | 89.5% | > 100 µM | –
29 | COc1cc(O)c(C(=O)/C=C/c2cccc(N3CCN(C(=O)OC(C)(C)C)CC3)c2)c(OC)c1 | 85.4% | 56.7 µM | IC50 [4]: 39.95 µM
30 | COc1cc(OC)c(C(=O)/C=C/c2ccc(C(F)(F)F)cc2)c(O)c1CC=C(C)C | > 99% | 73.7 µM | IC50 [4]: 23.59 µM
31 | COc1cc(OC)c(C(=O)/C=C/c2ccc(F)cc2)c(O)c1CC=C(C)C | 94.3% | 53.7 µM | IC50 [4]: 17.96 µM
32 | COc1cc(O)c(C(=O)/C=C/c2ccc(N3CCNCC3)cc2)c(OC)c1 | 94.2% | 67.5 µM | IC50 [4]: 16.62 µM
33 | COc1cc(OC)c(C(=O)/C=C/c2cc(OC)c(OC)c(OC)c2)c(O)c1CC=C(C)C | 90.8% | 74.9 µM | IC50 [4]: 26.56 µM
34 | COc1cc(OC)c(C(=O)/C=C/c2cccc(N3CCNCC3)c2)c(O)c1CC=C(C)C | > 99% | 99.9 µM | GI50 at 48 h [5]: > 100 µM; inhibition [6]: inactive; inhibition [7]: Tde; inhibition (INH) [8]: Active; GI50 at 48 h [9]: > 100 µM; TGI [10]: Active; GI50 at 48 h [11]: > 100 µM; inhibition (INH) [12]: Not Active; inhibition [13]: Active; GI50 at 48 h [14]: 91.7 µM; inhibition [15]: Active; inhibition (INH) [16]: Not Active; GI50 at 48 h [17]: > 100 µM; Activity [18]: Non-Toxic; inhibition [19]: inactive; inhibition [20]: Active; inhibition [21]: Active; GI50 at 48 h [22]: > 100 µM; inhibition [23]: Active; Activity [24]: Non-Toxic
